From ChEMBL document CHEMBL4689842, “EUbOPEN Chemogenomics Library wave 1” (2021)

System: HEK-293T
Test: Multiplex assay against HEK293T;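 as to Population Tubulin-Different-Phenotype (%): share of the cells with healthy nuclei that show this phenotype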
Type: toxicity, cell-based
Settings: human
In short: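 Live cells carried four stains from seeding: Hoechst33342, BioTracker Green Microtubule Cytoskeleton Dye, MitoTracker Red and Annexin V Alexa Fluor 680. They were imaged on a CQ1 microscope at 37°C and 5% CO2 after compound addition. Using CellPathfinder machine-learning gating, cells were split into Hoechst high-intensity objects or normal cells, normal cells into healthy, pyknosed or fragmented nuclei, and pyknosed cells into mitotic or apoptotic; tubulin, mitochondrial-mass and membrane-permeability phenotypes are per cents of healthy-nucleus cells.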

[1] = 12 h, 1 µM, compound concentration 1 uM, replicate 1
[2] = 12 h, 1 µM, compound concentration 1 uM, replicate 2
[3] = 12 h, 10 µM, compound concentration 10 uM, replicate 1
[4] = 12 h, 10 µM, compound concentration 10 uM, replicate 2
[5] = 24 h, 1 µM, compound concentration 1 uM, replicate 1
[6] = 24 h, 1 µM, compound concentration 1 uM, replicate 2
[7] = 24 h, 10 µM, compound concentration 10 uM, replicate 1
[8] = 24 h, 10 µM, compound concentration 10 uM, replicate 2
[9] = 48 h, 1 µM, compound concentration 1 uM, replicate 1
[10] = 48 h, 1 µM, compound concentration 1 uM, replicate 2
[11] = 48 h, 10 µM, compound concentration 10 uM, replicate 1
[12] = 48 h, 10 µM, compound concentration 10 uM, replicate 2

O=c1cc(N2CCOCC2)oc2c(-c3cccc4c3sc3ccccc34)cccc12
Population Apoptotic (%) [1]: 46% | Population Fragmented Nuclei (%) [1]: 7% | Population Hoechst High Intensity Objects (%) [1]: 12% | Population Membrane Permeable-Phenotype (%) [1]: 3% | Population Mitochondria Different-Phenotype (%) [1]: 92% | Population Mitotic Cells (%) [1]: 53% | Population Normal (%) [1]: 87% | Population Pyknosed Nuclei (%) [1]: 52% | Population Tubulin-Different-Phenotype (%) [1]: 58% | Total Cell Count [1]: 283 | Population Apoptotic (%) [2]: 14% | Population Fragmented Nuclei (%) [2]: 5% | Population Healthy Nuclei (%) [2]: 40% | Population Hoechst High Intensity Objects (%) [2]: 4% | Population Membrane Permeable-Phenotype (%) [2]: 1% | Population Mitochondria Different-Phenotype (%) [2]: 20% | Population Mitotic Cells (%) [2]: 85% | Population Normal (%) [2]: 95% | Population Pyknosed Nuclei (%) [2]: 53% | Population Tubulin-Different-Phenotype (%) [2]: 19% | Total Cell Count [2]: 224 | Population Apoptotic (%) [3]: 61% | Population Fragmented Nuclei (%) [3]: 16% | Population Healthy Nuclei (%) [3]: 14% | Population Hoechst High Intensity Objects (%) [3]: 14% | Population Membrane Permeable-Phenotype (%) [3]: 8% | Population Mitochondria Different-Phenotype (%) [3]: 100% | Population Mitotic Cells (%) [3]: 38% | Population Normal (%) [3]: 85% | Population Pyknosed Nuclei (%) [3]: 68% | Population Tubulin-Different-Phenotype (%) [3]: 91% | Total Cell Count [3]: 192 | Population Apoptotic (%) [4]: 49% | Population Fragmented Nuclei (%) [4]: 8% | Population Healthy Nuclei (%) [4]: 7% | Population Hoechst High Intensity Objects (%) [4]: 6% | Population Mitochondria Different-Phenotype (%) [4]: 91% | Population Mitotic Cells (%) [4]: 50% | Population Normal (%) [4]: 93% | Population Pyknosed Nuclei (%) [4]: 83% | Population Tubulin-Different-Phenotype (%) [4]: 83% | Total Cell Count [4]: 172 | Population Apoptotic (%) [5]: 53% | Population Fragmented Nuclei (%) [5]: 9% | Population Healthy Nuclei (%) [5]: 44% | Population Hoechst High Intensity Objects (%) [5]: 12% | Population Membrane Permeable-Phenotype (%) [5]: 2% | Population Mitochondria Different-Phenotype (%) [5]: 77% | Population Mitotic Cells (%) [5]: 46% | Population Normal (%) [5]: 87% | Population Pyknosed Nuclei (%) [5]: 46% | Population Tubulin-Different-Phenotype (%) [5]: 40% | Total Cell Count [5]: 310 | Population Apoptotic (%) [6]: 16% | Population Fragmented Nuclei (%) [6]: 3% | Population Healthy Nuclei (%) [6]: 60% | Population Hoechst High Intensity Objects (%) [6]: 4% | Population Membrane Permeable-Phenotype (%) [6]: 3% | Population Mitochondria Different-Phenotype (%) [6]: 22% | Population Mitotic Cells (%) [6]: 83% | Population Normal (%) [6]: 95% | Population Pyknosed Nuclei (%) [6]: 36% | Population Tubulin-Different-Phenotype (%) [6]: 38% | Total Cell Count [6]: 272 | Population Apoptotic (%) [7]: 61% | Population Fragmented Nuclei (%) [7]: 15% | Population Healthy Nuclei (%) [7]: 12% | Population Hoechst High Intensity Objects (%) [7]: 16% | Population Membrane Permeable-Phenotype (%) [7]: 0% | Population Mitochondria Different-Phenotype (%) [7]: 100% | Population Mitotic Cells (%) [7]: 38% | Population Normal (%) [7]: 83% | Population Pyknosed Nuclei (%) [7]: 71% | Population Tubulin-Different-Phenotype (%) [7]: 100% | Total Cell Count [7]: 206 | Population Apoptotic (%) [8]: 60% | Population Fragmented Nuclei (%) [8]: 7% | Population Healthy Nuclei (%) [8]: 22% | Population Hoechst High Intensity Objects (%) [8]: 2% | Population Mitotic Cells (%) [8]: 39% | Population Normal (%) [8]: 97% | Population Pyknosed Nuclei (%) [8]: 69% | Total Cell Count [8]: 186 | Population Apoptotic (%) [9]: 30% | Population Fragmented Nuclei (%) [9]: 17% | Population Healthy Nuclei (%) [9]: 42% | Population Hoechst High Intensity Objects (%) [9]: 9% | Population Membrane Permeable-Phenotype (%) [9]: 2% | Population Mitochondria Different-Phenotype (%) [9]: 44% | Population Mitotic Cells (%) [9]: 70% | Population Normal (%) [9]: 90% | Population Pyknosed Nuclei (%) [9]: 40% | Population Tubulin-Different-Phenotype (%) [9]: 45% | Total Cell Count [9]: 384 | Population Apoptotic (%) [10]: 14% | Population Fragmented Nuclei (%) [10]: 7% | Population Healthy Nuclei (%) [10]: 77% | Population Hoechst High Intensity Objects (%) [10]: 3% | Population Membrane Permeable-Phenotype (%) [10]: 3% | Population Mitochondria Different-Phenotype (%) [10]: 6% | Population Mitotic Cells (%) [10]: 85% | Population Normal (%) [10]: 96% | Population Pyknosed Nuclei (%) [10]: 15% | Population Tubulin-Different-Phenotype (%) [10]: 26% | Total Cell Count [10]: 477 | Population Apoptotic (%) [11]: 68% | Population Fragmented Nuclei (%) [11]: 24% | Population Healthy Nuclei (%) [11]: 20% | Population Hoechst High Intensity Objects (%) [11]: 17% | Population Membrane Permeable-Phenotype (%) [11]: 0% | Population Mitochondria Different-Phenotype (%) [11]: 100% | Population Mitotic Cells (%) [11]: 31% | Population Normal (%) [11]: 82% | Population Pyknosed Nuclei (%) [11]: 55% | Population Tubulin-Different-Phenotype (%) [11]: 93% | Total Cell Count [11]: 186 | Population Apoptotic (%) [12]: 61% | Population Fragmented Nuclei (%) [12]: 8% | Population Healthy Nuclei (%) [12]: 29% | Population Hoechst High Intensity Objects (%) [12]: 8% | Population Mitochondria Different-Phenotype (%) [12]: 94% | Population Mitotic Cells (%) [12]: 38% | Population Normal (%) [12]: 91% | Population Pyknosed Nuclei (%) [12]: 62% | Population Tubulin-Different-Phenotype (%) [12]: 96% | Total Cell Count [12]: 185

O=c1[nH]c2ccccc2n1C1CCN(Cc2ccc(-c3[nH]c4cc5ncnc5cc4nc3-c3ccccc3)cc2)CC1
Population Apoptotic (%) [1]: 16% | Population Fragmented Nuclei (%) [1]: 13% | Population Healthy Nuclei (%) [1]: 69% | Population Hoechst High Intensity Objects (%) [1]: 7% | Population Membrane Permeable-Phenotype (%) [1]: 7% | Population Mitochondria Different-Phenotype (%) [1]: 3% | Population Mitotic Cells (%) [1]: 83% | Population Normal (%) [1]: 92% | Population Pyknosed Nuclei (%) [1]: 16% | Population Tubulin-Different-Phenotype (%) [1]: 6% | Total Cell Count [1]: 646 | Population Apoptotic (%) [2]: 10% | Population Fragmented Nuclei (%) [2]: 5% | Population Healthy Nuclei (%) [2]: 89% | Population Hoechst High Intensity Objects (%) [2]: 2% | Population Membrane Permeable-Phenotype (%) [2]: 5% | Population Mitochondria Different-Phenotype (%) [2]: 23% | Population Mitotic Cells (%) [2]: 90% | Population Normal (%) [2]: 97% | Population Pyknosed Nuclei (%) [2]: 5% | Population Tubulin-Different-Phenotype (%) [2]: 43% | Total Cell Count [2]: 1621 | Population Apoptotic (%) [3]: 38% | Population Fragmented Nuclei (%) [3]: 10% | Population Healthy Nuclei (%) [3]: 50% | Population Hoechst High Intensity Objects (%) [3]: 20% | Population Membrane Permeable-Phenotype (%) [3]: 22% | Population Mitochondria Different-Phenotype (%) [3]: 40% | Population Mitotic Cells (%) [3]: 61% | Population Normal (%) [3]: 79% | Population Pyknosed Nuclei (%) [3]: 39% | Population Tubulin-Different-Phenotype (%) [3]: 91% | Total Cell Count [3]: 661 | Population Apoptotic (%) [4]: 24% | Population Fragmented Nuclei (%) [4]: 2% | Population Healthy Nuclei (%) [4]: 71% | Population Hoechst High Intensity Objects (%) [4]: 13% | Population Membrane Permeable-Phenotype (%) [4]: 13% | Population Mitochondria Different-Phenotype (%) [4]: 51% | Population Mitotic Cells (%) [4]: 75% | Population Normal (%) [4]: 86% | Population Pyknosed Nuclei (%) [4]: 25% | Population Tubulin-Different-Phenotype (%) [4]: 86% | Total Cell Count [4]: 974 | Population Apoptotic (%) [5]: 11% | Population Fragmented Nuclei (%) [5]: 14% | Population Hoechst High Intensity Objects (%) [5]: 6% | Population Membrane Permeable-Phenotype (%) [5]: 17% | Population Mitochondria Different-Phenotype (%) [5]: 3% | Population Mitotic Cells (%) [5]: 88% | Population Normal (%) [5]: 93% | Population Pyknosed Nuclei (%) [5]: 5% | Population Tubulin-Different-Phenotype (%) [5]: 14% | Total Cell Count [5]: 776 | Population Apoptotic (%) [6]: 7% | Population Fragmented Nuclei (%) [6]: 17% | Population Healthy Nuclei (%) [6]: 79% | Population Hoechst High Intensity Objects (%) [6]: 4% | Population Membrane Permeable-Phenotype (%) [6]: 14% | Population Mitochondria Different-Phenotype (%) [6]: 6% | Population Mitotic Cells (%) [6]: 92% | Population Normal (%) [6]: 95% | Population Pyknosed Nuclei (%) [6]: 3% | Population Tubulin-Different-Phenotype (%) [6]: 52% | Total Cell Count [6]: 2517 | Population Apoptotic (%) [7]: 54% | Population Fragmented Nuclei (%) [7]: 12% | Population Healthy Nuclei (%) [7]: 56% | Population Hoechst High Intensity Objects (%) [7]: 31% | Population Membrane Permeable-Phenotype (%) [7]: 9% | Population Mitochondria Different-Phenotype (%) [7]: 70% | Population Mitotic Cells (%) [7]: 45% | Population Normal (%) [7]: 68% | Population Pyknosed Nuclei (%) [7]: 31% | Population Tubulin-Different-Phenotype (%) [7]: 83% | Total Cell Count [7]: 612 | Population Apoptotic (%) [8]: 28% | Population Fragmented Nuclei (%) [8]: 2% | Population Healthy Nuclei (%) [8]: 71% | Population Hoechst High Intensity Objects (%) [8]: 23% | Population Membrane Permeable-Phenotype (%) [8]: 6% | Population Mitochondria Different-Phenotype (%) [8]: 67% | Population Mitotic Cells (%) [8]: 71% | Population Normal (%) [8]: 76% | Population Pyknosed Nuclei (%) [8]: 26% | Population Tubulin-Different-Phenotype (%) [8]: 72% | Total Cell Count [8]: 883
